Assay outcomes as filed in PubChem.
PAFAH2 FP inh: PAFAH2 (human) inhibition; Q99487; recombinant PAFAH2, FP-rhodamine activity probe, fluorescence polarization; inhibition, % at 3.39 µM; actives 0.99% (n = 340,000);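 active = inhibition above the mean over all tested compounds plus 3 SD, cut at about 30% in these data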;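 note: inhibitors block probe labeling of enzyme so polarization drops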
ASAP1 inh: blocks human ASAP1-stimulated Arf1 GTP hydrolysis; Q9ULH1; GDP FP detection; inhibition, % at 16.5 µM; actives 0.19% (n = 360,000); AID 624377; in the data active = inhibition above about 25%
PAFAH1B3 inh: PAFAH1B3 (human) inhibition; recombinant PAFAH1B3, FP-rhodamine probe, fluorescence polarization; inhibition, % at 3.39 µM; actives 0.28% (n = 340,000); AID 492972;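 active = inhibition above the screen-wide average of all tested compounds plus 3 SD, cut at about 25% in these data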
ARFGAP1 inhibitor: rat ARFGAP1 inhibition. Q62848. Arfgap1-stimulated ARF1 GTP hydrolysis, GDP FP detection. inhibition, % at 16.5 µM. actives 0.26% (n = 360,000). AID 651572;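 active = inhibition above a per-plate limit, mean inhibition of low control wells plus 3 SD, cut at about 25% in these data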
Target sequence (Q62848 1-136 limits assumed): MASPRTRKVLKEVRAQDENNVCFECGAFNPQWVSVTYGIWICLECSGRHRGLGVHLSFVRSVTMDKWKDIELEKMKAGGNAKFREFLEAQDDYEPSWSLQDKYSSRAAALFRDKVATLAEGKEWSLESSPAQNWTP
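system = rat Arfgap1 catalytic domain, aa 1-136 | technique = FP, GDP Alexa 633 tracer displaced from anti-GDP antibody, 620/688 nm | compound = one concentration, 16.5 µM, DMSO 1.26% | medium = HEPES-based buffer, pH 7.5 | timing = compound-enzyme preincubation 20 min, reaction 120 min, detection 60 min, 25 °C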
PAFAH1B2 FP inh: inhibitors of human PAFAH1B2 | inhibition, % at 3.39 µM | recombinant PAFAH1B2, FP-rhodamine activity probe, fluorescence polarization | P68402 | actives 1.2% (n = 340,000) | AID 492953;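 active = inhibition above the mean of all tested compounds plus 3 SD, cut at about 24% in these data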
Target sequence (P68402 whole entry, looked up): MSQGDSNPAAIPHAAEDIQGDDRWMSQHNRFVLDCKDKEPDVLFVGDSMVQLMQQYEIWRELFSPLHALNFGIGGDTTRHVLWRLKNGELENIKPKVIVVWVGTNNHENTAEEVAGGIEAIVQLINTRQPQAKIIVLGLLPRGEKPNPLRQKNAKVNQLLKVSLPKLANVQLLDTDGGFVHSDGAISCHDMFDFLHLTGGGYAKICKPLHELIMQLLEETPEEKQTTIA
pPAFAH FP inh: inhibitors of human plasma PAF acetylhydrolase (pPAFAH). recombinant pPAFAH, FP-rhodamine probe fluorescence polarization. inhibition, % at 3.39 µM. actives 1.5% (n = 330,000). Q13093;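 active = inhibition above the mean inhibition across the screen plus 3 SD, cut at about 25% in these data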;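 note: inhibitors block binding of the rhodamine activity-based probe so polarization drops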
pPAFAH confirm: confirmation of human plasma PAF acetylhydrolase (pPAFAH) inhibitors; shares compounds with pPAFAH FP inh; AID 463230; recombinant pPAFAH, FP-Rh probe fluorescence polarization; actives 72% (n = 2,300); inhibition, % at 3.39 µM;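 active = mean inhibition of the triplicate above the hit cutoff set for the earlier primary screen, cut at about 25% in these data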
A number is an active result; 0 = inactive; - = no result given. Sampled rows, rich in hits. Any-hit rate of the full collection: about 2.7%.

SMILES	PAFAH2 FP inh	ASAP1 inh	PAFAH1B3 inh	ARFGAP1 inhibitor	PAFAH1B2 FP inh	pPAFAH FP inh	pPAFAH confirm
CCc1noc(C)c1C(=O)OCC(=O)NC(C)c1ccccc1 (stereo not given)	0	0	0	0	0	35	0
O=C(CCl)NCCN1C(=O)S/C(=C\c2cccnc2)C1=O	0	0	0	0	0	0	-
CCCCC(CC)CNC(=O)c1ncn[nH]1 (stereo not given)	0	0	0	0	0	0	-
Cc1cccc(C(=O)OCC(=O)Nc2ccc3c(c2)OCCO3)c1O	0	0	0	0	0	0	-
C/C(=N\NC(=O)c1cc(O)ccc1O)c1cccc(NC(=O)c2cccc(Cl)c2)c1	0	0	0	0	0	38	0
O=C(N[C@H](Cc1ccccc1)C(=O)N1CCN(c2ncccn2)CC1)[C@H]1O[C@@H](n2ccc(=O)[nH]c2=O)[C@H](O)[C@@H]1O	-	0	-	0	-	-	-
COCc1cc(N2CCN(C(=O)OC(C)(C)C)C[C@H]2C)ccc1N1CCN(Cc2ccccc2)[C@@H](C)C1	-	0	-	0	-	-	-
C[C@@H]1CN([C@H](C)CO)C(=O)CCCn2nncc2CO[C@@H]1CN(C)C(=O)Nc1ccccc1	-	0	-	0	-	-	-
Cc1cc(O)c2c(c1O)C(=O)[C@]13C(=C2O)C(=O)[C@@H]2[C@@H](O)[C@H]1[C@@H]1[C@H](O)[C@H]3C(=O)C3=C(O)c4c(O)cc(C)c(O)c4C(=O)[C@]312	43	-	37	-	0	54	0
O=c1c2ccccc2nc2n1-c1ccccc1CCC2	0	0	0	0	0	0	-
Nc1nc(-c2ccco2)c(-c2ccco2)s1	0	0	0	0	0	37	0
COc1ccc(CCC(=O)Nc2cccc(S(=O)(=O)N(C)C)c2)cc1OC	0	0	0	0	0	0	-
CC1=C([N+](=O)[O-])C(c2cccc(Br)c2)C2=C(N1)c1ccccc1C2=O (stereo not given)	0	0	0	0	0	38	26
COc1ccc(O)c(C(=O)C2c3ccccc3C(=O)N2c2ccc(C)cc2)c1 (stereo not given)	0	0	0	0	0	40	0
COc1cc(C(C)=O)ccc1COc1ccc(C(=O)OCC(=O)NC2CCS(=O)(=O)C2)cc1OC (stereo not given)	0	0	0	0	0	0	-
CCOC(=O)Cc1c(C)nc2c(-c3ccccc3)c[nH]n2c1=O	0	0	0	0	0	0	-
O=C(N[C@H](C(=O)N1CCC[C@H]1C(=O)NC1CCCC1)C1CCCCC1)c1ccc(Cl)c(Cl)c1	-	0	-	0	-	-	-
CCOc1ccccc1NC(=O)Cn1cnc2c(nnn2-c2cccc(OC)c2)c1=O	0	0	0	0	0	0	-
COc1cc2c(c(OC3OC(CO)C(O)C(O)C3O)c1)C(=O)CC(c1ccc(O)cc1)O2 (stereo not given)	-	0	-	0	-	-	-
Cc1ccc(C)c(Cn2nnc3c(=O)[nH]c(C4CCN(S(=O)(=O)c5ccc(S(=O)(=O)NC6CC6)cc5)CC4)nc32)c1	0	0	0	0	0	42	47
COc1cc(C(=O)NCCC(=O)NC2CCCCC2)cc(OC)c1OC	0	0	0	0	0	47	0
O=C(COC(=O)C1CC1)Nc1ncc(C(F)(F)F)cc1Cl	0	0	0	0	0	0	-
O=C(OCC(=O)N1CCN(C(=O)c2ccco2)CC1)c1cc(S(=O)(=O)Nc2ccc(Cl)cc2)ccc1O	0	0	0	0	33	62	68
CCOc1ccc(NC(=S)NC(=O)/C=C/c2ccc(C)cc2)c([N+](=O)[O-])c1	0	0	0	0	0	38	0
O=C(COc1ccc(Br)cc1)Nc1ccccc1N1CCCC1	0	0	0	0	0	59	0
O=C(Nc1ccc(-c2csc(Nc3ccc(Cl)cc3)n2)cc1)c1cccc(C(F)(F)F)c1	-	0	-	0	-	44	0
Cc1ccc(SCc2cc(=O)c3c(=O)n(-c4ccccc4)[nH]c3[nH]2)cc1	0	0	0	0	25	46	0
Clc1ccc2ccc3cccnc3c2n1	0	0	0	0	0	-	-
CC1=C(/C=C/C(C)=C/C=C/C(C)=C/C(=O)Nc2ccc(O)cc2)C(C)(C)CCC1	0	0	0	0	0	54	53
